Data: ChEMBL document CHEMBL1128644, “(+/-)-(N-alkylamino)benzazepine analogs: novel dopamine D1 receptor antagonists” (J Med Chem, 1995)

What was measured:
D(1A) dopamine receptor = D(1A) dopamine receptor (Rattus norvegicus, UniProt P18901)
D(2) dopamine receptor = D(2) dopamine receptor (Rattus norvegicus, UniProt P61169); experiment: Binding affinity against Dopamine receptor D2 from rat striatal membranes, using [3H]sulpiride as radioligand.
In short: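 Rat (male Sprague–Dawley, 200–250 g) caudate putamen membranes, freshly prepared in 50 mM Tris pH 7.4 and washed by centrifugation. Incubation with 3 nM [³H]sulpiride (final) for 30 min at 37 °C, in triplicate. Nonspecific binding defined with 10 μM sulpiride. Filtration, scintillation counting, Ki by LIGAND; at least three determinations.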

Chain of D(2) dopamine receptor (P61169 whole entry): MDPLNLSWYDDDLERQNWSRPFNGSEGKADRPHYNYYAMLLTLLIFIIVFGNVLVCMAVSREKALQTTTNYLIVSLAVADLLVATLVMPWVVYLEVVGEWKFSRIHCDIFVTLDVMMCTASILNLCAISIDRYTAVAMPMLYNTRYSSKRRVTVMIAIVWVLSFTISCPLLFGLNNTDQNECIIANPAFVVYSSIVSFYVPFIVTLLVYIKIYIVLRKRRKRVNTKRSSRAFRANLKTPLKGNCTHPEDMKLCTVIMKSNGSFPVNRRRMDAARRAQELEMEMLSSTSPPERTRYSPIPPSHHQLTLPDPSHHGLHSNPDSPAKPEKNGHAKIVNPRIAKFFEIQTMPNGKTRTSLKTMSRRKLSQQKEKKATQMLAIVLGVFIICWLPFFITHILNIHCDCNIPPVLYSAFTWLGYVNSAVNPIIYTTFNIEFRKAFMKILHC
Chain of D(1A) dopamine receptor (P18901 whole entry): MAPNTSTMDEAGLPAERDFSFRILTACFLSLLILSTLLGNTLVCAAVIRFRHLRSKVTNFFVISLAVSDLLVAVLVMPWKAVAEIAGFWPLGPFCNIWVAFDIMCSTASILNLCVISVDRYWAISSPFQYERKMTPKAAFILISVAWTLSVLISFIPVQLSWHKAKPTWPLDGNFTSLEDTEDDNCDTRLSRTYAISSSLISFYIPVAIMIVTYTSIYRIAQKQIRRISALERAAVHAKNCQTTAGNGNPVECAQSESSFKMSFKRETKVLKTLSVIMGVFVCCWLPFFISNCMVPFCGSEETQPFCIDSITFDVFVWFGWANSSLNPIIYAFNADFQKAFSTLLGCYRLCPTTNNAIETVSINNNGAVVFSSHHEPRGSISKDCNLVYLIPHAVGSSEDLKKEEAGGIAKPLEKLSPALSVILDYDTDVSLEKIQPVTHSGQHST

| SMILES | Ki (D(1A) dopamine receptor) [nM] | Ki (D(2) dopamine receptor) [nM] |
| --- | --- | --- |
| CNCCCCCCN1CCc2cc(Cl)c(O)cc2C(c2ccccc2)C1 (centres undefined) | 75.7 | 3570 |
| CN(C)CCCCCCN1CCc2cc(Cl)c(O)cc2C(c2ccccc2)C1 (centres undefined) | 49.3 | 3450 |
| CN(C)CCCCN1CCc2cc(Cl)c(O)cc2C(c2ccccc2)C1 (centres undefined) | 811 | 4130 |
| CCCCN1CCc2cc(Cl)c(O)cc2C(c2ccccc2)C1 (centres undefined) | 634 | 2360 |
| COc1cc2c(cc1Cl)CCN(CCCCN(C)C)CC2c1ccccc1 (centres undefined) | > 10000 | 9150 |
| COc1cc2c(cc1OC)C(c1ccccc1)CN(CCCCN(C)C)CC2 (centres undefined) | > 10000 | > 10000 |
| NCCCCN1CCc2cc(Cl)c(O)cc2C(c2ccccc2)C1 (centres undefined) | 75 | 4280 |
| CN(C)CCCCN1CCc2cc(Br)c(O)cc2C(c2ccccc2)C1 (centres undefined) | 1490 | > 10000 |
| COc1cc2c(cc1Br)CCN(CCCCN(C)C)CC2c1ccccc1 (centres undefined) | > 10000 | 2490 |
| CN(C)CCCCN1CCc2cc(O)c(O)cc2C(c2ccccc2)C1 (centres undefined) | 4820 | > 10000 |
| O=CNCCCCCCN1CCc2cc(Cl)c(O)cc2C(c2ccccc2)C1 (centres undefined) | 553 | 2030 |
| NCCCCCCN1CCc2cc(Cl)c(O)cc2C(c2ccccc2)C1 (centres undefined) | 321 | 2490 |
| BC#N.CN(C)CCCCCCN1CCc2cc(Cl)c(O)cc2C(c2ccccc2)C1 (centres undefined) | 142 |  |
| NCCCC(=O)N1CCc2cc(Cl)c(O)cc2C(c2ccccc2)C1 (centres undefined) | 607 | 7410 |
| CNCCCCN1CCc2cc(Cl)c(O)cc2C(c2ccccc2)C1 (centres undefined) | 106 | > 10000 |
